Test results reported in ChEMBL document CHEMBL1275561, “In vitro activities of doripenem, a new broad-spectrum carbapenem, against recently collected clinical anaerobic isolates, with emphasis on the Bacteroides fragilis group” (2008).
In brackets after ≈: the same amount, converted by molar mass.

How the values were obtained:
Assay type in all cases: functional
[1] = tested on: Parabacteroides distasonis; assay: Antimicrobial activity against Bacteroides distasonis by agar dilution method
Procedure, shortened: (§1)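 CLSI agar dilution on enriched brucella agar (5% lysed defibrinated sheep blood, 1 μg/ml vitamin K1), with drug plates made on the test day. Log-phase cells were adjusted to 0.5 McFarland, and about 10^5 CFU/spot was delivered by Steers replicator. Plates were incubated anaerobically at 37°C for 48 h. MIC was the lowest concentration giving a marked growth change versus the control plate. Controls were B. fragilis ATCC 25285 and B. thetaiotaomicron ATCC 29741.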

Bacteroides caccae [2] = assay: Antimicrobial activity against Bacteroides caccae assessed as resistant isolates by agar dilution method
Procedure, shortened: (§2)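 CLSI agar dilution on enriched brucella agar (5% lysed defibrinated sheep blood, 1 μg/ml vitamin K1), plates made on test day. Log-phase inocula adjusted to 0.5 McFarland; about 10^5 CFU/spot by Steers replicator. Incubated anaerobically at 37°C for 48 h. MIC was the lowest concentration giving a marked change in growth versus the drug-free control plate. Resistance rates used CLSI anaerobe breakpoints. Controls were B. fragilis ATCC 25285 and B. thetaiotaomicron ATCC 29741.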

Bacteroides caccae [3] = assay: Antimicrobial activity against Bacteroides caccae by agar dilution method; procedure, shortened: as §1
[4] = tested on: Parabacteroides distasonis; assay: Antimicrobial activity against Bacteroides distasonis assessed as resistant isolates by agar dilution method; procedure, shortened: as §2
Bacteroides fragilis [5] = assay: Antimicrobial activity against Bacteroides fragilis by agar dilution method; procedure, shortened: as §1
Bacteroides fragilis [6] = assay: Antimicrobial activity against Bacteroides fragilis assessed as resistant isolates by agar dilution method; procedure, shortened: as §2
Bacteroides ovatus [7] = assay: Antimicrobial activity against Bacteroides ovatus by agar dilution method; procedure, shortened: as §1
Bacteroides ovatus [8] = assay: Antimicrobial activity against Bacteroides ovatus assessed as resistant isolates by agar dilution method; procedure, shortened: as §2
[9] = tested on: Bacteroides thetaiotaomicron; assay: Antimicrobial activity against Bacteroides thetaiotaomicron by agar dilution method; procedure, shortened: as §1
[10] = tested on: Bacteroides thetaiotaomicron; assay: Antimicrobial activity against Bacteroides thetaiotaomicron assessed as resistant isolates by agar dilution method; procedure, shortened: as §2
Bacteroides uniformis [11] = assay: Antimicrobial activity against Bacteroides uniformis by agar dilution method; procedure, shortened: as §1
Bacteroides uniformis [12] = assay: Antimicrobial activity against Bacteroides uniformis assessed as resistant isolates by agar dilution method; procedure, shortened: as §2
Phocaeicola vulgatus [13] = assay: Antimicrobial activity against Bacteroides vulgatus by agar dilution method; procedure, shortened: as §1
Phocaeicola vulgatus [14] = assay: Antimicrobial activity against Bacteroides vulgatus assessed as resistant isolates by agar dilution method; procedure, shortened: as §2
Bacteroides eggerthii [15] = assay: Antimicrobial activity against Bacteroides eggerthii by agar dilution method; procedure, shortened: as §1
Bacteroides eggerthii [16] = assay: Antimicrobial activity against Bacteroides eggerthii assessed as resistant isolates by agar dilution method; procedure, shortened: as §2
Parabacteroides merdae [17] = assay: Antimicrobial activity against Bacteroides merdae by agar dilution method; procedure, shortened: as §1
Parabacteroides merdae [18] = assay: Antimicrobial activity against Bacteroides merdae assessed as resistant isolates by agar dilution method; procedure, shortened: as §2
Bacteroides nordii [19] = assay: Antimicrobial activity against Bacteroides nordii by agar dilution method; procedure, shortened: as §1
Bacteroides nordii [20] = assay: Antimicrobial activity against Bacteroides nordii assessed as resistant isolates by agar dilution method; procedure, shortened: as §2
Clostridioides difficile = assay: Antimicrobial activity against Clostridium difficile by agar dilution method
Clostridium perfringens = assay: Antimicrobial activity against Clostridium perfringens by agar dilution method
[Clostridium] innocuum [21] = Antimicrobial activity against Clostridium innocuum by agar dilution method
[Clostridium] innocuum [22] = Antimicrobial activity against Clostridium innocuum assessed as resistant isolates by agar dilution method; details: pooled result: one value given for 4 cell lines, strains, targets or settings
[23] = tested on: Clostridium paraputrificum; assay: Antimicrobial activity against Clostridium paraputrificum by agar dilution method
Clostridium subterminale = assay: Antimicrobial activity against Clostridium subterminale by agar dilution method
Clostridium tertium = assay: Antimicrobial activity against Clostridium tertium by agar dilution method
Finegoldia magna [24] = assay: Antimicrobial activity against Finegoldia magna by agar dilution method
Procedure, shortened: (§3)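 Gram-positive anaerobes were tested by CLSI agar dilution on brucella agar enriched with 5% lysed defibrinated sheep blood and 1 μg/ml vitamin K1. Inoculum was log-phase growth at 0.5 McFarland, about 10^5 CFU/spot by replicator. Incubation was anaerobic, 37°C, 48 h. MIC was the lowest concentration with a marked growth change versus the drug-free plate. Eubacterium lentum ATCC 43055 was the control, and tests were repeated if it fell outside the CLSI range.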

Finegoldia magna [25] = assay: Antimicrobial activity against Finegoldia magna assessed as resistant isolates by agar dilution method
Procedure, shortened: (§4)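 Agar dilution following CLSI on brucella agar with 5% lysed defibrinated sheep blood and 1 μg/ml vitamin K1, plates made on test day. Log-phase cells at 0.5 McFarland, about 10^5 CFU/spot by Steers replicator, 48 h anaerobic at 37°C. MIC read as the lowest concentration causing a marked growth change versus control. Resistance counted by CLSI anaerobe breakpoints. Eubacterium lentum ATCC 43055 served as control.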

[26] = tested on: Peptoniphilus asaccharolyticus; assay: Antimicrobial activity against Peptoniphilus asaccharolyticus by agar dilution method; procedure, shortened: as §3
[27] = tested on: Peptoniphilus asaccharolyticus; assay: Antimicrobial activity against Peptoniphilus asaccharolyticus assessed as resistant isolates by agar dilution method; details: pooled result: one value given for 4 cell lines, strains, targets or settings; procedure, shortened: as §4
Parvimonas micra = assay: Antimicrobial activity against Micromonas micros by agar dilution method; procedure, shortened: as §3
Anaerococcus prevotii = assay: Antimicrobial activity against Anaerococcus prevotii by agar dilution method; procedure, shortened: as §3
Peptostreptococcus sp. = assay: Antimicrobial activity against Peptostreptococcus sp. by agar dilution method
Procedure, shortened: (§5)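 Log-phase isolates were adjusted to 0.5 McFarland, and about 10^5 CFU/spot was delivered by Steers replicator. Plates were incubated anaerobically at 37°C for 48 h. MIC was the lowest concentration giving a marked growth change versus the control plate. Eubacterium lentum ATCC 43055 was the QC strain, with repeats when out of range.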

Cutibacterium acnes [28] = assay: Antimicrobial activity against Propionibacterium acnes by agar dilution method; procedure, shortened: as §5
Cutibacterium acnes [29] = assay: Antimicrobial activity against Propionibacterium acnes assessed as resistant isolates by agar dilution method; procedure, shortened: as §4
Propionibacterium [30] = assay: Antimicrobial activity against Propionibacterium sp. by agar dilution method; procedure, shortened: as §5
Propionibacterium [31] = assay: Antimicrobial activity against Propionibacterium sp. assessed as resistant isolates by agar dilution method; procedure, shortened: as §4

## C[C@@H](O)[C@H]1C(=O)N2C(C(=O)O)=C(S[C@@H]3CN[C@H](C(=O)N(C)C)C3)[C@H](C)[C@H]12 [MEROPENEM]
[1]
  MIC50: 1 µg/mL (≈ 2.61 µM)
  MIC90: 2 µg/mL (≈ 5.22 µM)
Bacteroides caccae [2]
  Activity: 0%
Bacteroides caccae [3]
  MIC50: 0.25 µg/mL (≈ 0.652 µM)
  MIC90: 2 µg/mL (≈ 5.22 µM)
[4]
  Activity: 0%
Bacteroides fragilis [5]
  MIC50: 0.25 µg/mL (≈ 0.652 µM)
  MIC90: 1 µg/mL (≈ 2.61 µM)
Bacteroides fragilis [6]
  Activity: 1.5%
Bacteroides ovatus [7]
  MIC50: 0.5 µg/mL (≈ 1.3 µM)
  MIC90: 2 µg/mL (≈ 5.22 µM)
Bacteroides ovatus [8]
  Activity: 0%
[9]
  MIC50: 0.5 µg/mL (≈ 1.3 µM)
  MIC90: 2 µg/mL (≈ 5.22 µM)
[10]
  Activity: 0%
Bacteroides uniformis [11]
  MIC50: 0.25 µg/mL (≈ 0.652 µM)
  MIC90: 0.5 µg/mL (≈ 1.3 µM)
Bacteroides uniformis [12]
  Activity: 0%
Phocaeicola vulgatus [13]
  MIC50: 0.5 µg/mL (≈ 1.3 µM)
  MIC90: 2 µg/mL (≈ 5.22 µM)
Phocaeicola vulgatus [14]
  Activity: 0%
Bacteroides eggerthii [15]
  MIC50: 0.25 µg/mL (≈ 0.652 µM)
  MIC90: 1 µg/mL (≈ 2.61 µM)
Bacteroides eggerthii [16]
  Activity: 0%
Parabacteroides merdae [17]
  MIC50: 0.25 µg/mL (≈ 0.652 µM)
  MIC90: 1 µg/mL (≈ 2.61 µM)
Parabacteroides merdae [18]
  Activity: 0%
Bacteroides nordii [19]
  MIC50: 0.25 µg/mL (≈ 0.652 µM)
  MIC90: 1 µg/mL (≈ 2.61 µM)
Bacteroides nordii [20]
  Activity: 0%
Clostridioides difficile
  MIC: 1 µg/mL (≈ 2.61 µM)
Clostridium perfringens
  MIC: 0.06 µg/mL (≈ 0.156 µM)
  MIC50: 0.06 µg/mL (≈ 0.156 µM)
  MIC90: 0.125 µg/mL (≈ 0.326 µM)
[Clostridium] innocuum [21]
  MIC50: 2 µg/mL (≈ 5.22 µM)
  MIC90: 2 µg/mL (≈ 5.22 µM)
[Clostridium] innocuum [22]
  Activity: 0%
[23]
  MIC50: 2 µg/mL (≈ 5.22 µM)
  MIC90: 2 µg/mL (≈ 5.22 µM)
Clostridium subterminale
  MIC50: 2 µg/mL (≈ 5.22 µM)
  MIC90: 2 µg/mL (≈ 5.22 µM)
Clostridium tertium
  MIC50: 2 µg/mL (≈ 5.22 µM)
  MIC90: 2 µg/mL (≈ 5.22 µM)
Finegoldia magna [24]
  MIC50: 0.125 µg/mL (≈ 0.326 µM)
  MIC90: 0.125 µg/mL (≈ 0.326 µM)
Finegoldia magna [25]
  Activity: 0%
[26]
  MIC50: 0.125 µg/mL (≈ 0.326 µM)
  MIC90: 0.5 µg/mL (≈ 1.3 µM)
[27]
  Activity: 0%
Parvimonas micra
  MIC50: 0.125 µg/mL (≈ 0.326 µM)
  MIC90: 0.5 µg/mL (≈ 1.3 µM)
Anaerococcus prevotii
  MIC50: 0.125 µg/mL (≈ 0.326 µM)
  MIC90: 0.5 µg/mL (≈ 1.3 µM)
Peptostreptococcus sp.
  MIC50: 0.125 µg/mL (≈ 0.326 µM)
  MIC90: 0.5 µg/mL (≈ 1.3 µM)
Cutibacterium acnes [28]
  MIC: 0.06 µg/mL (≈ 0.156 µM)
  MIC50: 0.06 µg/mL (≈ 0.156 µM)
  MIC90: 0.06 µg/mL (≈ 0.156 µM)
Cutibacterium acnes [29]
  Activity: 0%
Propionibacterium [30]
  MIC: 0.06 µg/mL (≈ 0.156 µM)
  MIC50: 0.06 µg/mL (≈ 0.156 µM)
  MIC90: 0.25 µg/mL (≈ 0.652 µM)
Propionibacterium [31]
  Activity: 0%
